Test results published in ChEMBL document CHEMBL2413060, “Synthesis, biological evaluation and molecular docking studies of some pyrimidine derivatives” (2013).
≈ marks a conversion by molar mass, not a printed value.

Legend:
Type in all cases: functional
[1] = tested on: Shigella flexneri; assay: Antibacterial activity against Shigella flexneri ATCC 15391 after 24 hrs by two-fold serial dilution method relative to ofloxacin
[2] = tested on: Shigella flexneri; assay: Antibacterial activity against Shigella flexneri ATCC 15391 after 24 hrs by two-fold serial dilution method; details: ATCC 15391, 24 h
In short: (§1)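 Two-fold serial broth dilution in sterile nutrient broth at 500, 250, 125, 62.5, 31.25, 15.63, 7.82 and 3.91 µg/ml, with dimethylformamide ≤2.5%. Organisms were pre-grown 24 h in broth, and 0.1 ml inoculum was added per 5 ml tube. Tubes were incubated at 37°C, 24 h for bacteria and 48 h for fungi. MIC was taken as the lowest concentration giving no turbidity.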

[3] = tested on: Candida albicans; assay: Antifungal activity against Candida albicans ATCC 2091 assessed as diameter of inhibition zone at 1 mg/ml after 48 hrs by cup diffusion method (reference value: 22 mm); details: ATCC 2091, 48 h, read-out: DIZ
[4] = tested on: Shigella flexneri; assay: Antibacterial activity against Shigella flexneri ATCC 15391 assessed as diameter of inhibition zone at 1 mg/ml after 24 hrs by cup diffusion method (reference value: 17 mm); details: ATCC 15391, 24 h, read-out: DIZ
[5] = tested on: Staphylococcus aureus; assay: Antibacterial activity against Staphylococcus aureus ATCC 6538P assessed as diameter of inhibition zone at 1 mg/ml after 24 hrs by cup diffusion method (reference value: 15 mm); details: read-out: DIZ
[6] = tested on: Pseudomonas aeruginosa; assay: Antibacterial activity against Pseudomonas aeruginosa ATCC 9027 assessed as diameter of inhibition zone at 1 mg/ml after 24 hrs by cup diffusion method (reference value: 16 mm); details: ATCC 9027, 24 h, read-out: DIZ
[7] = tested on: NCI/ADR-RES; assay: Cytotoxicity against human NCI/ADR-RES cells assessed as growth inhibition at 10 uM; details: read-out: GI
In short: (§2)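 Single-dose screen on human tumour cell lines. Growth of treated cells is expressed as percent of untreated growth, plotted as a mean graph, and reported as percent growth inhibition.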

[8] = tested on: Malme-3M; assay: Cytotoxicity against human MALME-3M cells assessed as growth inhibition at 10 uM; details: read-out: GI
[9] = tested on: SNB-75; assay: Cytotoxicity against human SNB75 cells assessed as growth inhibition at 10 uM; details: read-out: GI; in short: as §2
[10] = tested on: NCI-H23; assay: Cytotoxicity against human NCI-H23 cells assessed as growth inhibition at 10 uM; details: read-out: GI; in short: as §2
[11] = tested on: Candida albicans; assay: Antifungal activity against Candida albicans ATCC 2091 after 48 hrs by two-fold serial dilution method; details: ATCC 2091, 48 h; in short: as §1
[12] = tested on: Candida albicans; assay: Antifungal activity against Candida albicans ATCC 2091 after 48 hrs by two-fold serial dilution method relative to clotrimazole
[13] = tested on: T47D; assay: Cytotoxicity against human T47D cells assessed as growth inhibition at 10 uM; details: read-out: GI; in short: as §2
[14] = tested on: MDA-MB-435; assay: Cytotoxicity against human MDA-MB-435 cells assessed as growth inhibition at 10 uM; details: read-out: GI; in short: as §2
[15] = tested on: BT-549; assay: Cytotoxicity against human BT549 cells assessed as growth inhibition at 10 uM; details: read-out: GI
[16] = tested on: Hs-578T; assay: Cytotoxicity against human Hs578T cells assessed as growth inhibition at 10 uM; details: read-out: GI
[17] = tested on: PC-3; assay: Cytotoxicity against human PC3 cells assessed as growth inhibition at 10 uM; details: read-out: GI; in short: as §2
[18] = tested on: MCF7; assay: Cytotoxicity against human MCF7 cells assessed as growth inhibition at 10 uM; details: read-out: GI; in short: as §2
[19] = tested on: TK-10; assay: Cytotoxicity against human TK10 cells assessed as growth inhibition at 10 uM; details: read-out: GI
In short: (§3)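 Single-dose screen in a sixty-cell human tumour line panel; percent growth of treated cells relative to untreated was read and reported as percentage growth inhibition, shown as a mean graph. Compounds meeting the threshold inhibition criteria went on to five-dose testing.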

[20] = tested on: UO-31; assay: Cytotoxicity against human UO31 cells assessed as growth inhibition at 10 uM; details: read-out: GI; in short: as §3
[21] = tested on: SN12C; assay: Cytotoxicity against human SN12C cells assessed as growth inhibition at 10 uM; details: read-out: GI; in short: as §2
[22] = tested on: CAKI-1; assay: Cytotoxicity against human Caki1 cells assessed as growth inhibition at 10 uM; details: read-out: GI
[23] = tested on: A498; assay: Cytotoxicity against human A498 cells assessed as growth inhibition at 10 uM; details: read-out: GI
[24] = tested on: ACHN; assay: Cytotoxicity against human ACHN cells assessed as growth inhibition at 10 uM; details: read-out: GI
[25] = tested on: 786-0; assay: Cytotoxicity against human 786-0 cells assessed as growth inhibition at 10 uM; details: read-out: GI
[26] = tested on: SK-OV-3; assay: Cytotoxicity against human SKOV3 cells assessed as growth inhibition at 10 uM; details: read-out: GI; in short: as §2
[27] = tested on: OVCAR-8; assay: Cytotoxicity against human OVCAR8 cells assessed as growth inhibition at 10 uM; details: read-out: GI; in short: as §2
[28] = tested on: OVCAR-3; assay: Cytotoxicity against human OVCAR3 cells assessed as growth inhibition at 10 uM; details: read-out: GI; in short: as §2
[29] = tested on: IGROV-1; assay: Cytotoxicity against human IGROV1 cells assessed as growth inhibition at 10 uM; details: read-out: GI
[30] = tested on: UACC-62; assay: Cytotoxicity against human UACC62 cells assessed as growth inhibition at 10 uM; details: read-out: GI; in short: as §3
[31] = tested on: UACC-257; assay: Cytotoxicity against human UACC257 cells assessed as growth inhibition at 10 uM; details: read-out: GI; in short: as §3
[32] = tested on: SK-MEL-28; assay: Cytotoxicity against human SK-MEL-28 cells assessed as growth inhibition at 10 uM; details: read-out: GI; in short: as §2
[33] = tested on: SK-MEL-2; assay: Cytotoxicity against human SK-MEL-2 cells assessed as growth inhibition at 10 uM; details: read-out: GI; in short: as §2
[34] = tested on: M14; assay: Cytotoxicity against human M14 cells assessed as growth inhibition at 10 uM; details: read-out: GI
[35] = tested on: SF-539; assay: Cytotoxicity against human SF539 cells assessed as growth inhibition at 10 uM; details: read-out: GI; in short: as §2
[36] = tested on: SF-295; assay: Cytotoxicity against human SF295 cells assessed as growth inhibition at 10 uM; details: read-out: GI; in short: as §2
[37] = tested on: HCT-116; assay: Cytotoxicity against human HCT116 cells assessed as growth inhibition at 10 uM; details: read-out: GI
[38] = tested on: NCI-H460; assay: Cytotoxicity against human NCI-H460 cells assessed as growth inhibition at 10 uM; details: read-out: GI; in short: as §2
[39] = tested on: NCI-H322M; assay: Cytotoxicity against human NCI-H322M cells assessed as growth inhibition at 10 uM; details: read-out: GI; in short: as §2
[40] = tested on: HOP-92; assay: Cytotoxicity against human HOP92 cells assessed as growth inhibition at 10 uM; details: read-out: GI
[41] = tested on: HOP-62; assay: Cytotoxicity against human HOP62 cells assessed as growth inhibition at 10 uM; details: read-out: GI
[42] = tested on: Pseudomonas aeruginosa; assay: Antibacterial activity against Pseudomonas aeruginosa ATCC 9027 after 24 hrs by two-fold serial dilution method relative to ofloxacin
[43] = tested on: SR; assay: Cytotoxicity against human SR cells assessed as growth inhibition at 10 uM; details: read-out: GI; in short: as §2

N#Cc1c(-c2ccco2)[nH]c(=S)[nH]c1=O
Activity [1]: 60%
MIC [2]: 125 µg/mL (≈ 570 µM)
zone of inhibition at 1000 µg/mL [3]: 22 mm
zone of inhibition at 1000 µg/mL [4]: 21 mm
zone of inhibition at 1000 µg/mL [5]: 15 mm
zone of inhibition at 1000 µg/mL [6]: 16 mm
inhibition of growth at 10 µM [7]: 74.2%
inhibition of growth at 10 µM [8]: 55.6%
inhibition of growth at 10 µM [9]: 42.8%
inhibition of growth at 10 µM [10]: 78.6%

N#Cc1c(-c2ccccc2)nc(SCC(O)CN2CCOCC2)nc1N1CCOCC1 (centres undefined)
MIC [11]: 125 µg/mL (≈ 283 µM)
Activity [12]: 60%
zone of inhibition at 1000 µg/mL [3]: 24 mm
zone of inhibition at 1000 µg/mL [4]: 18 mm
zone of inhibition at 1000 µg/mL [5]: 15 mm
zone of inhibition at 1000 µg/mL [6]: 16 mm
inhibition of growth at 10 µM [13]: 74%
inhibition of growth at 10 µM [14]: 47%
inhibition of growth at 10 µM [15]: 70.5%
inhibition of growth at 10 µM [16]: 93.8%
inhibition of growth at 10 µM [17]: 43.5%
inhibition of growth at 10 µM [18]: 95%
inhibition of growth at 10 µM [19]: 59.2%
inhibition of growth at 10 µM [20]: 58.3%
inhibition of growth at 10 µM [21]: 42.2%
inhibition of growth at 10 µM [22]: 62.6%
inhibition of growth at 10 µM [23]: 103%
inhibition of growth at 10 µM [24]: 45.6%
inhibition of growth at 10 µM [25]: 61.9%
inhibition of growth at 10 µM [26]: 58.9%
inhibition of growth at 10 µM [27]: 66.6%
inhibition of growth at 10 µM [28]: 64.6%
inhibition of growth at 10 µM [29]: 130%
inhibition of growth at 10 µM [30]: 57.1%
inhibition of growth at 10 µM [31]: 82.9%
inhibition of growth at 10 µM [32]: 40.1%
inhibition of growth at 10 µM [33]: 92.7%
inhibition of growth at 10 µM [34]: 40.1%
inhibition of growth at 10 µM [8]: 76.9%
inhibition of growth at 10 µM [9]: 105%
inhibition of growth at 10 µM [35]: 43.4%
inhibition of growth at 10 µM [36]: 56.4%
inhibition of growth at 10 µM [37]: 42.5%
inhibition of growth at 10 µM [38]: 66%
inhibition of growth at 10 µM [39]: 47.7%
inhibition of growth at 10 µM [40]: 69.3%
inhibition of growth at 10 µM [41]: 52%

N#Cc1c(N2CCCCC2)nc(=S)[nH]c1-c1ccccc1
Activity [42]: 60%
Activity [1]: 60%
MIC [2]: 125 µg/mL (≈ 422 µM)
zone of inhibition at 1000 µg/mL [3]: 22 mm
zone of inhibition at 1000 µg/mL [4]: 20 mm
zone of inhibition at 1000 µg/mL [5]: 15 mm
zone of inhibition at 1000 µg/mL [6]: 16 mm
inhibition of growth at 10 µM [7]: 75.8%
inhibition of growth at 10 µM [8]: 48.7%
inhibition of growth at 10 µM [10]: 81.2%
inhibition of growth at 10 µM [40]: 44.5%
inhibition of growth at 10 µM [43]: 44.6%
